Experimental data from ChEMBL document CHEMBL1938314, “Electrochemical and spectroscopic investigations of isoniazide and its analogs with ds.DNA at physiological pH: evaluation of biological activities” (Eur J Med Chem, 2012).
In brackets after ≈: the same amount, converted by molar mass. Activity calls are given as the source filed them. The calls are words filed in the database; no cut-off is given here.

Key:
[1] = system: Bordetella bronchiseptica; experiment: Antibacterial activity against Bordetella bronchiseptica ATCC 10580 at 1 mg/ml after 24 hrs by agar well diffusion method; type: functional; settings: for zone of inhibition at 1000 µg/mL: ATCC 10580, 24 h, read-out: DIZ
How it was run: (§1)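 Agar well diffusion. Strains grown in LB at 37 °C for 24 h; 0.75 ml broth culture seeded into 75 ml nutrient agar. 8 mm wells received 100 µl of sample at 1 mg/ml in DMSO. Incubated 37 °C for 24 h; inhibition zone diameter measured in mm. DMSO negative control; roxithromycin and cefixime (1 mg/ml) positive controls.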

[2] = system: Klebsiella aerogenes; experiment: Antibacterial activity against Enterobacter aerogenes ATCC 13048 at 1 mg/ml after 24 hrs by agar well diffusion method; type: functional; settings: for zone of inhibition at 1000 µg/mL: ATCC 13048, 24 h, read-out: DIZ; how it was run: as §1
[3] = system: Salmonella typhi; experiment: Antibacterial activity against Salmonella typhi ATCC 6539 at 1 mg/ml after 24 hrs by agar well diffusion method; type: functional, Salmonella enterica subsp. enterica serovar Typhi; settings: for zone of inhibition at 1000 µg/mL: Salmonella enterica, ATCC 6539, 24 h, read-out: DIZ; for diameter of the inhibition zone (DIZ): Salmonella enterica subsp. enterica serovar Typhi
How it was run: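 Agar well diffusion. S. typhi ATCC 6539 grown in LB at 37 °C for 24 h, 0.75 ml broth culture seeded into 75 ml nutrient agar. 8 mm wells received 100 µl of sample at 1 mg/ml in DMSO. Plates incubated 37 °C for 24 h and inhibition zone diameter measured in mm. DMSO as negative control; roxithromycin and cefixime (1 mg/ml) as positive controls.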

[4] = system: Escherichia coli; experiment: Antibacterial activity against Escherichia coli ATCC 15224 at 1 mg/ml after 24 hrs by agar well diffusion method; type: functional; settings: for zone of inhibition at 1000 µg/mL: ATCC 15224, 24 h, read-out: DIZ; how it was run: as §1
[5] = system: Micrococcus luteus; experiment: Antibacterial activity against Micrococcus luteus ATCC 10240 at 1 mg/ml after 24 hrs by agar well diffusion method; type: functional; settings: for zone of inhibition at 1000 µg/mL: ATCC 10240, 24 h, read-out: DIZ; how it was run: as §1
[6] = system: Staphylococcus aureus; experiment: Antibacterial activity against Staphylococcus aureus ATCC 6538 at 1 mg/ml after 24 hrs by agar well diffusion method; type: functional; settings: for zone of inhibition at 1000 µg/mL: ATCC 6538, 24 h, read-out: DIZ; how it was run: as §1
[7] = system: Nucleic Acid; experiment: Binding affinity to chicken blood dsDNA assessed as hyperchromic effect at 1.1 x 10 '-4 M at pH 4.7 by UV-spectroscopy; type: nucleic-acid assay; settings: Gallus gallus
How it was run: (§2)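 Chicken blood DNA (A260/A280 >1.8) quantified at 260 nm (ε 6600). Compound held at 1.1 × 10^-4 M; DNA titrated 10–50 µM in acetate pH 4.7 or phosphate pH 7.4 buffer at 37 °C; UV absorbance recorded. Kb taken as intercept/slope of A0/(A−A0) vs 1/[DNA] (Benesi–Hildebrand); ΔG = −RTlnKb.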

[8] = system: Nucleic Acid; experiment: Binding affinity to chicken blood dsDNA assessed as hyperchromic effect at 1.1 x 10 '-4 M at pH 7.4 by UV-spectroscopy; type: nucleic-acid assay; settings: Gallus gallus; how it was run: as §2
[9] = system: Nucleic Acid; experiment: Binding affinity to chicken blood dsDNA at pH 4.7 by UV-spectroscopy; type: nucleic-acid assay; settings: Gallus gallus; how it was run: as §2
[10] = system: Nucleic Acid; experiment: Binding affinity to chicken blood dsDNA at pH 7.4 by UV-spectroscopy; type: nucleic-acid assay; settings: Gallus gallus; how it was run: as §2
[11] = system: Nucleic Acid; experiment: Binding affinity to chicken blood dsDNA at pH 4.7 by cyclic voltammetry; type: nucleic-acid assay; settings: Gallus gallus
How it was run: (§3)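 Cyclic voltammetry at glassy carbon electrode vs SCE. Compound 1 mM in acetate pH 4.7 or phosphate pH 7.4 buffer at 37 °C, argon-purged 10–15 min. Scanned −1 to +1.5 V at 100 mV/s before and after chicken blood DNA (10–50 µM final). Peak current decrease and Ep shift recorded; Kb derived from current decrease.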

[12] = system: Nucleic Acid; experiment: Binding affinity to chicken blood dsDNA at pH 7.4 by cyclic voltammetry; type: nucleic-acid assay; settings: Gallus gallus; how it was run: as §3
[13] = system: Nucleic Acid; experiment: Antioxidant activity against OH-radical-induced oxidative Escherichia coli pBR322 damage at 100 to 1000 ug/ml incubated for 1 hr in dark by agarose gel electrophoresis; type: nucleic-acid assay
How it was run: (§4)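 pBR322 plasmid diluted in 50 mM phosphate buffer. 15 µl reactions held diluted plasmid, test compound (1000, 100 or 10 µg/ml), 2 mM FeSO4 and 30% H2O2. Incubated 37 °C for 1 h in dark. Controls: plasmid plus FeSO4/H2O2, and untreated plasmid. Run on 1% agarose in TBE, ethidium bromide stained; supercoiled band intensity compared with control.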

[14] = system: Nucleic Acid; experiment: Antioxidant activity against OH-radical-induced oxidative Escherichia coli pBR322 damage at 10 ug/ml incubated for 1 hr in dark by agarose gel electrophoresis; type: nucleic-acid assay; how it was run: as §4
[15] = system: Artemia; experiment: Cytotoxicity against brine shrimps after 24 hr; type: functional; settings: read-out: LD50 (the source's name)
How it was run: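 Brine shrimp lethality. Artemia salina hatched 48 h at room temperature in aerated artificial sea water (sea salt 38 g/l). Ten active nauplii per vial in 5 ml sea water with compound at 10, 100 and 1000 µg/ml final. Survivors counted after 24 h, run in triplicate. LD50 derived by Finney analysis.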

[16] = system: Nucleic Acid; experiment: Binding affinity to chicken blood dsDNA assessed as shift in Ep/mv at 1 x 10 '-3 M at pH 4.7 by cyclic voltammetry; type: nucleic-acid assay; settings: Gallus gallus; how it was run: as §3
[17] = system: Nucleic Acid; experiment: Binding affinity to chicken blood dsDNA assessed as shift in Ep/mv at 1 x 10 '-3 M at pH 7.4 by cyclic voltammetry; type: nucleic-acid assay; settings: Gallus gallus; how it was run: as §3
[18] = system: Nucleic Acid; experiment: Binding affinity to chicken blood dsDNA assessed as decrease in current at 1 x 10 '-3 M at pH 4.7 by cyclic voltammetry; type: nucleic-acid assay; design: scale not given: the % may be the effect or the level left; settings: Gallus gallus; how it was run: as §3
[19] = system: Nucleic Acid; experiment: Binding affinity to chicken blood dsDNA assessed as decrease in current at 1 x 10 '-3 M at pH 7.4 by cyclic voltammetry; type: nucleic-acid assay; design: scale not given: the % may be the effect or the level left; settings: Gallus gallus; how it was run: as §3
[20] = system: Bordetella bronchiseptica; experiment: Antibacterial activity against Bordetella bronchiseptica ATCC 10580 after 24 hrs by agar well diffusion method; type: functional; settings: ATCC 10580, 24 h
How it was run: (§5)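 MIC by agar well diffusion with serial dilutions. Strains grown in LB at 37 °C for 24 h. 0.75 ml broth culture mixed into 75 ml nutrient agar and poured; 8 mm wells cut, filled with test sample in DMSO. Plates incubated 37 °C for 24 h. DMSO served as negative control, roxithromycin and cefixime as positive controls.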

[21] = system: Klebsiella aerogenes; experiment: Antibacterial activity against Enterobacter aerogenes ATCC 13048 after 24 hrs by agar well diffusion method; type: functional; settings: ATCC 13048, 24 h; how it was run: as §5
[22] = system: Salmonella typhi; experiment: Antibacterial activity against Salmonella typhi ATCC 6539 after 24 hrs by agar well diffusion method; type: functional, Salmonella enterica subsp. enterica serovar Typhi; settings: Salmonella enterica, ATCC 6539, 24 h
[23] = system: Escherichia coli; experiment: Antibacterial activity against Escherichia coli ATCC 15224 after 24 hrs by agar well diffusion method; type: functional; settings: ATCC 15224, 24 h; how it was run: as §5
[24] = system: Micrococcus luteus; experiment: Antibacterial activity against Micrococcus luteus ATCC 10240 after 24 hrs by agar well diffusion method; type: functional; settings: ATCC 10240, 24 h; how it was run: as §5
[25] = system: Staphylococcus aureus; experiment: Antibacterial activity against Staphylococcus aureus ATCC 6538 after 24 hrs by agar well diffusion method; type: functional; settings: ATCC 6538, 24 h; how it was run: as §5
[26] = system: Nucleic Acid; experiment: Antioxidant activity against OH-radical-induced oxidative Escherichia coli pBR322 damage at 10 to 100 ug/ml incubated for 1 hr in dark by agarose gel electrophoresis; type: nucleic-acid assay; how it was run: as §4
[27] = system: Nucleic Acid; experiment: Enhancement of OH-radical-induced oxidative Escherichia coli pBR322 damage at 1000 ug/ml incubated for 1 hr in dark by agarose gel electrophoresis; type: nucleic-acid assay; how it was run: as §4
[28] = system: Nucleic Acid; experiment: Antioxidant activity against OH-radical-induced oxidative Escherichia coli pBR322 damage at 10 to 1000 ug/ml incubated for 1 hr in dark by agarose gel electrophoresis; type: nucleic-acid assay; how it was run: as §4

Compound | zone of inhibition at 1000 µg/mL [1] | zone of inhibition at 1000 µg/mL [2] | zone of inhibition at 1000 µg/mL [3] | zone of inhibition at 1000 µg/mL [4] | zone of inhibition at 1000 µg/mL [5] | zone of inhibition at 1000 µg/mL [6] | Activity [7] | Activity [8] | Kb [9] | Kb [10] | Kb [11] | Kb [12] | diameter of the inhibition zone (DIZ) [1] | diameter of the inhibition zone (DIZ) [2] | diameter of the inhibition zone (DIZ) [3] | LC50 [15] | Activity [16] | Activity [17] | Activity [18] | Activity [19] | other results
CC[C@H]1OC(=O)[C@H](C)[C@@H](O[C@H]2C[C@@](C)(OC)[C@@H](O)[C@H](C)O2)[C@H](C)[C@@H](O[C@@H]2O[C@H](C)C[C@H](N(C)C)[C@H]2O)[C@](C)(O)C[C@@H](C)/C(=N\OCOCCOC)[C@H](C)[C@@H](O)[C@]1(C)O [ROXITHROMYCIN] | 18.2 mm | 31.2 mm | 27.9 mm | 18.1 mm | 30.2 mm | 32 mm | – | – | – | – | – | – | – | – | – | – | – | – | – | – | –
C=CC1=C(C(=O)O)N2C(=O)[C@@H](NC(=O)/C(=N\OCC(=O)O)c3csc(N)n3)[C@H]2SC1 [CEFIXIME] | 38.5 mm | 16.1 mm | 34.3 mm | 40.5 mm | 38.7 mm | 39.1 mm | – | – | – | – | – | – | – | – | – | – | – | – | – | – | –
NNC(=O)c1cnccn1 [PYRAZINE CARBOXYLIC ACID HYDRAZIDE] | – | – | – | – | – | – | Active | Active | 1.6 ×10⁴ /M | 1.1 ×10⁴ /M | 1.7 ×10⁴ /M | 1.21 ×10⁴ /M | inactive | inactive | inactive | 313 µg/mL (≈ 2260 µM) | 44 | 51 | 75% | 33.3% | diameter of the inhibition zone (DIZ) [4]: inactive; diameter of the inhibition zone (DIZ) [5]: inactive; diameter of the inhibition zone (DIZ) [6]: inactive; Activity [13]: Active; Activity [14]: inactive
NNC(=O)c1ccc(O)cc1O | 18.2 mm | 15.3 mm | 24.6 mm | 25.1 mm | 18.2 mm | 13.4 mm | Active | Active | 2.02 ×10⁴ /M | 1.24 ×10⁴ /M | 3.13 ×10⁴ /M | 1.31 ×10⁴ /M | – | – | – | 419 µg/mL (≈ 2490 µM) | 20 | 37 | 29.2% | 26.1% | MIC [20]: 800 µg/mL (≈ 4760 µM); MIC [21]: 800 µg/mL (≈ 4760 µM); MIC [22]: 100 µg/mL (≈ 595 µM); MIC [23]: 100 µg/mL (≈ 595 µM); MIC [24]: 800 µg/mL (≈ 4760 µM); MIC [25]: 200 µg/mL (≈ 1190 µM); Activity [26]: Active; Activity [27]: Toxic
NNC(=O)c1ccncc1 [ISONIAZID] | – | – | – | – | – | – | Active | Active | 1.6 ×10⁴ /M | 1.42 ×10⁴ /M | 2.03 ×10⁴ /M | 1.6 ×10⁴ /M | inactive | inactive | inactive | 1070 µg/mL (≈ 7840 µM) | 51 | 8 | 50.8% | 77.1% | diameter of the inhibition zone (DIZ) [4]: inactive; diameter of the inhibition zone (DIZ) [5]: inactive; diameter of the inhibition zone (DIZ) [6]: inactive; Activity [28]: Active
